ChEMBL document CHEMBL4130351, “Novel pyrazolopyrimidines: Synthesis, in vitro cytotoxic activity and mechanistic investigation” (Eur J Med Chem, 2017)

Tests used:
MCF7 = assay: Cytotoxicity against human MCF7 cells assessed as reduction in cell viability after 72 hrs by MTT assay; format: functional, cell-based; settings: MCF7, 72 h
In short: (§1)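 MCF-7 and HepG2 cells in exponential growth were trypsinized and seeded at 1000–2000 cells/well, then incubated 24 h at 37 °C. Compound exposure was 72 h at 0.1, 10, 100 and 1000 μM. Cells took up 5% MTT for 2 h, and formazan was dissolved in acidified isopropanol for 30 min at room temperature. A570 was read, viability expressed as % of control, and IC50 obtained by curve fitting.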

HepG2 = assay: Cytotoxicity against human HepG2 cells assessed as reduction in cell viability after 72 hrs by MTT assay; format: functional, cell-based; settings: HepG2, 72 h; in short: as §1

For `NS(=O)(=O)c1ccc(-n2ncc3c(=O)[nH]c(-c4ccc(F)cc4)nc32)cc1`, the IC50 (MCF7) was 38 µM and the IC50 (HepG2) was 2.66 µM.

Work on `COc1cccc2c1C(=O)c1c(O)c3c(c(O)c1C2=O)C[C@@](O)(C(=O)CO)C[C@@H]3O[C@H]1C[C@H](N)[C@H](O)[C@H](C)O1` [DOXORUBICIN] yielded an IC50 (MCF7) of 1.02 µM and an IC50 (HepG2) of 0.9 µM.

With `NS(=O)(=O)c1ccc(-n2ncc3c(=O)[nH]c(-c4ccccc4)nc32)cc1` the IC50 (MCF7) was > 100 µM and the IC50 (HepG2) was 77.6 µM.

`Nc1ncnc2c1cnn2-c1ccc(S(N)(=O)=O)cc1` gave an IC50 (MCF7) of 40.7 µM and an IC50 (HepG2) of 95.5 µM.

With `COc1ccc(-c2nc3c(cnn3-c3ccc(S(N)(=O)=O)cc3)c(=O)[nH]2)cc1OC` the IC50 (MCF7) was > 100 µM and the IC50 (HepG2) was > 100 µM.

For `NS(=O)(=O)c1ccc(-n2ncc3c(=O)[nH]c(-c4ccc(Br)cc4)nc32)cc1`, the IC50 (MCF7) was 14.5 µM and the IC50 (HepG2) was 42.6 µM.
